# Shown is part of a subset that was picked to be rich in hits.
# T cruzi inh = inhibitors of intracellular T. cruzi growth, primary screen, luminescence, NIH3T3 host cells; T. cruzi beta-gal in NIH3T3, 90 h; inhibition, % (no concentration beside the values); 300,000 compounds, 1.4% hits; AID 1885, 2009;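 active = mean inhibition across valid replicates above about 55%, limit read from the data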;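 note: signal also drops with host cell toxicity which is not excluded here; 0% = plate median of DMSO wells and 100% = zero luminescence signal; higher percent means less beta-gal luminescence so fewer parasites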
#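 compound dosing = single 50 nL compound addition per well in DMSO | material = NIH/3T3 host cells with β-galactosidase reporter T. cruzi | input = 5,000 host fibroblasts per well | timing = ≥90 h infection period, 3 h prior cell attachment | read-out basis = percent inhibition of parasite-derived β-gal signal | detection = GalScreen β-gal luminescence, detergent lysis, 60 min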
# L major viab = Leishmania major promastigote growth inhibition, primary screen; inhibition, % at 10 µM; 200,000 compounds, 9% hits; AID 1063, 2008; Leishmania major promastigotes, resazurin fluorescence viability; in the data active = inhibition above about 50%;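 note: promastigotes grown with compound for 44 hours at 28 °C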
# CHOP inhibitor = inhibitors of CHOP promoter induction, primary screen, cell-based, unfolded protein response, luciferase reporter; CHO-K1 CHOP-promoter luciferase, tunicamycin-induced, 15-18 h; AID 2732, 2010; inhibition, % at 10 µM; 220,000 compounds, 3.8% hits;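 active = compounds that reduced the stress-induced luciferase reporter signal by more than about 70% of percent inhibition, limit read from the data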;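 note: 0% = tunicamycin plus vehicle and 100% = wells without tunicamycin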
# CHOP UPR activ = activators of apoptotic CHOP UPR arm, primary screen, cell-based, CHO-CHOP luciferase reporter, luminescence, uHTS | UPR activation; percent of tunicamycin response over DMSO baseline | activation, % at 10 µM | AID 449763, 2010 | 330,000 compounds, 0.34% hits;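 active = at 10 µM dose, activation of 40% or more, normalized to positive control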;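 note: 100% = tunicamycin at 10 µg/mL and 0% = DMSO alone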
#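 Assay system: CHO-CHOP cells, stable luciferase reporter of PERK-eIF2a-CHOP signalling / Buffer or medium: F12 plus 10% serum / Compound dosing: one dose, 10 µM in 0.5% DMSO / Times: 6 h compound treatment, 37 °C / Technique: luciferase luminescence / Read-out: % reporter activation, DMSO baseline versus tunicamycin full activation / Benchmarks: tunicamycin and DMSO controls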
# UPR XBP1 act = activators of adaptive XBP1 UPR arm, primary screen, cell-based, CHO-XBP1 luciferase reporter, luminescence, uHTS; IRE1-XBP1 UPR activation; percent of tunicamycin response, DMSO as zero; activation, % at 20 µM; 330,000 compounds, 0.33% hits;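 active = versus positive control, 20 µM dose yields 30% or more activation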;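 note: 100% = tunicamycin at 10 µg/mL and 0% = DMSO only wells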
#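 Material: CHO-XBP1 cells stably carrying IRE1-XBP1-driven luciferase reporter | Medium: F12 with 10% serum | Compound dosing: 20 µM single concentration, DMSO 1% | Incubation: Overnight seeding at 37 °C, 6 h compound treatment at 37 °C | Detection: Steady-Glo luminescence read | Read-out basis: % activation of reporter signal versus tunicamycin and DMSO controls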
# Dynein cargo inh = inhibitors of GR-EGFP nuclear translocation, primary screen, dynein cargo transport inhibitor project, imaging, high-content, 3617.4 mouse cells; test concentration mostly 20 µM; stimulated with dexamethasone, 1 µM; hits give low values; z-score, hits read low; 220,000 compounds, 0.47% hits; AID 1381, 2008;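 active = plate z-score of nuclear minus cytoplasmic receptor signal below a set negative limit, without overly bright fluorescence or cell loss, cut at about -3.5 in these data, passing the limit was not always enough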;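 note: z-score of nuclear minus cytoplasmic ring GR-EGFP intensity difference per well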
#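 Medium: Induction medium lacking tetracycline, stripped serum | Probe or stimulus: 1.0 µM final dexamethasone stimulus | Schedule: 48 h induction, then 1 h compound, then 30 min agonist, 37 °C | Signal: Automated 10x imaging of fixed Hoechst-stained cells | Evaluation: Per-cell GR-EGFP intensity, nucleus versus surrounding cytoplasmic ring, well-averaged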
# Numbers without * were called inactive; . = no result given.
SMILES,T cruzi inh,L major viab,CHOP inhibitor,CHOP UPR activ,UPR XBP1 act,Dynein cargo inh
CCCCCSc1nc2c(cnn2-c2ccccc2)c(=O)[nH]1,.,-9,71*,0,0,-0.73
COc1cccc(CN(C)C(=O)c2ccc(OCC(=O)Nc3cccc(C(F)(F)F)c3)c(OC)c2)c1,15,.,.,8,-2,.
COc1ccc(CC(=O)Nc2nc(-c3cccc([N+](=O)[O-])c3)cs2)cc1,-3,62*,80*,0,-2,-0.53
Oc1ccc(N=Nc2ccccc2C(F)(F)F)c2cccnc12,55*,.,.,7,-1,.
Oc1ccccc1Nc1nc(NCc2ccco2)c2ccccc2n1,15,.,18,1,11,1.6
Cc1cc(C(=O)Nn2c(-c3ccc(Br)cc3)nc3ccccc3c2=O)ccc1[N+](=O)[O-],16,5,91*,-1,0,0.12
COc1cc(C(=O)OCC(=O)NC2CC2)ccc1OCCC(C)C,.,.,.,2,-2,.
O=C(CCNC(=O)c1ccc([N+](=O)[O-])cc1)Oc1ccc(F)c(F)c1,.,.,.,2,0,.
O=C(Cn1nnc(-c2ccccc2Cl)n1)N/N=C/c1ccc2c(c1)OCO2,-6,-3,76*,-1,-1,0.32
CCOC(=O)c1c(NC(=O)COC(=O)C2CC2C)sc(C)c1C (configuration not stated),-6,7,70*,1,1,-0.1
COc1ccc(C(=O)Nc2ccc(N3CCCC3)cc2)cc1,13,92*,-1,-2,0,-0.74
C=CCCC(=O)Nc1nc(C)c(-c2csc(Nc3cccc(OC)c3)n2)s1,-7,31,19,4,0,0.41
CCn1c(=O)c([N+](=O)[O-])c(NCCc2ccccc2)c2ccccc21,51,100*,37,-1,-1,-0.57
O=C(N/N=C/c1sc2ccccc2c1O)c1cccc2ccccc12,27,86*,50,.,.,0.16
Cc1ccc(NC(=O)Nc2nnc(Cc3ccc([N+](=O)[O-])cc3)s2)cc1C,15,-7,41,4,4,0.01
N#Cc1c(NCCN)nc(NCc2ccccc2)c2c1CCN(Cc1ccccc1)C2,.,97*,.,.,.,0.8
O=C(Nc1cccc([N+](=O)[O-])c1)c1ccc2c(c1)OCCO2,-18,52*,10,3,2,0.16
COc1ccc(-c2cc(C(=O)NNC(=S)NC(=O)c3c(-c4ccccc4)noc3C)[nH]n2)cc1,4,63*,34,1,1,-0.23
NS(=O)(=O)c1ccc(NC(=S)NCC2CCCO2)cc1 (configuration not stated),-4,55*,33,0,-1,0.22
Fc1cccc2sc(Nc3nc4ccccc4s3)nc12,-5,46,85*,5,3,-0.44
O=C(NCCc1cscn1)C1CCC(=O)N(Cc2ccc(Cl)cc2)C1 (configuration not stated),-21,.,.,0,0,.
Cc1ccc(C(=O)NCc2ccccn2)cc1NC1=NC2CS(=O)(=O)CC2S1 (configuration not stated),-12,.,.,1,-3,.
C[C@H](NC(=O)c1ccc(Cl)cc1)C(=O)NNC(=O)c1cccs1,.,.,.,2,-3,.
CC1(c2ccccc2)CC(C)(C)N2C(=O)Cc3cccc1c32 (configuration not stated),-3,4,72*,1,-1,-0.64
C=CCc1cccc2cc(C(=O)Nc3ccc(S(=O)(=O)Nc4nnc(CC)s4)cc3)c(=O)oc12,-4,-10,72*,.,.,-0.28
SMILES,T cruzi inh,L major viab,CHOP inhibitor,CHOP UPR activ,UPR XBP1 act,Dynein cargo inh
COCCN(C(=O)c1snc(C(N)=O)c1N)C(C(=O)NC1CCCCC1)c1ccc(F)cc1 (configuration not stated),9,.,.,0,-3,.
CCSc1nnc(NC(=O)c2ccccn2)s1,40,98*,.,19,3,-0.71
COc1cc(OC)c(OC)cc1CN1CCN(Cc2ccc(SC)cc2)CC1,28,95*,-1,-1,-1,-0.55
Cc1ccc(CNC(=O)COc2ccccc2-c2ccccc2)cc1,23,70*,10,-1,-2,0.35
Cn1c(N)c(-c2ccccc2)c2ccc([N+](=O)[O-])cc2c1=O,11,.,.,-1,-2,.
Cn1c(=NC(=O)c2cccc([N+](=O)[O-])c2)sc2ccccc21,-10,-7,73*,18,6,-1
CCN(CC)S(=O)(=O)c1ccc(N2CCOCC2)c(NC(=O)c2ccccc2)c1,15,4,-32,2,-2,-0.47
CN1CCC(CO)(Cc2ccccc2)CC1,-2,2,30,-1,1,0.29
COc1ccc(NC(=S)N(CCCN2CCCC(C)C2)Cc2cccs2)cc1 (configuration not stated),8,95*,4,0,-2,-0.16
CCCCCCCCCC(=O)N/N=C/c1ccc(C)s1,-2,-6,95*,-2,-1,-0.87
Cc1c(N=C2NC(=O)/C(=C/c3cccc([N+](=O)[O-])c3)S2)c(=O)n(-c2ccccc2)n1C,-7,89*,25,2,0,-1
COc1ccc2nc(NC(=O)Cc3cccs3)sc2c1,24,59*,11,3,2,-1.5
CCn1c(SCC(=O)Nc2sc3c(c2C#N)CCCC3)nnc1-c1ccco1,55*,-8,30,1,-3,3.4
CC1CCC(NC(=O)COC(=O)c2ccco2)CC1 (configuration not stated),.,.,.,0,4,.
Cc1ccc(Cl)cc1NC(=S)NCc1cccn1C,-11,51*,3,0,1,1.1
CCC1(c2ccccc2)NC(=O)N(CC(=O)N(CC(=O)Nc2ccccc2C(F)(F)F)Cc2ccco2)C1=O (configuration not stated),-13,.,.,0,-2,.
CCOC(=O)C1CCCN(CCC(=O)Nc2ccc(C)c(C)c2)C1 (configuration not stated),14,31,-10,-1,0,-0.4
O=C(COc1cccc2ccccc12)NNC(=O)CSCCO,10,57*,13,.,.,-0.52
CCCCc1nc2c(C)c(N)cnc2n1Cc1cccc([N+](=O)[O-])c1,15,.,.,0,1,.
CCOc1ccccc1N(C)C(=O)CCS(=O)(=O)c1ccc2c(c1)NC(=O)CO2,10,.,.,0,-4,.

# Assay outcomes (PubChem BioAssay)
